ChEMBL document CHEMBL1142308, “Synthesis and structure-activity relationships of N-(3-phenylpropyl)-N'-benzylpiperazines: Potent ligands for sigma1 and sigma2 receptors” (Bioorg Med Chem, 2008)

Key:
[1] = molecular target: Mu-type opioid receptor (Cavia porcellus) (UniProt P97266); experiment: Displacement of [3H]DAMGO from mu opioid receptor in guinea pig brain; set-up: concentration or dose not given beside the values
In short: (§1)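 Brain membranes came from guinea pig for mu and kappa and from mouse for delta. Radioligands were [3H]DAMGO (mu), [3H]NTI (delta) and [3H]U69,593 (kappa). The read-out is percent displacement of radioligand binding at a single concentration of 1–2 of test compound.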

[2] = molecular target: T1, Sigma non-opioid intracellular receptor 1 (Cavia porcellus, UniProt Q60492); experiment: Displacement of [3H](+)-PTZ from sigma1 receptor in Hartley guinea pig brain
T1 sequence (Q60492 whole entry): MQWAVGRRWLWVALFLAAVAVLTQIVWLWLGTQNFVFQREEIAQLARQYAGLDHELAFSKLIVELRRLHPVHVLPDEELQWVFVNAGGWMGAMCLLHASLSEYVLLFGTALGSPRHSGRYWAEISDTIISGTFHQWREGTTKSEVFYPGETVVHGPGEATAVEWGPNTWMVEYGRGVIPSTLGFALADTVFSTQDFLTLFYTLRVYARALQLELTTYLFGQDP

Cavia porcellus = species: Cavia porcellus; experiment: Ratio of Ki for sigma2 receptor in Hartley guinea pig brain to Ki for sigma1 receptor in Hartley guinea pig brain
In short: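 Selectivity is expressed as the sigma2/sigma1 Ki ratio. The sigma1 Ki comes from [3H](+)-pentazocine displacement and the sigma2 Ki from [3H]DTG displacement, both in guinea pig brain. Each Ki is from Cheng-Prusoff, using Kd 2.3 nM and 23.9 nM respectively, with duplicates repeated 3–6 times.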

[3] = molecular target: Kappa-type opioid receptor (Cavia porcellus) (UniProt P41144); experiment: Displacement of [3H]U69593 from kappa opioid receptor in guinea pig brain; set-up: concentration or dose not given beside the values; in short: as §1
Kappa-type opioid receptor (Cavia porcellus), sequence (P41144 whole entry): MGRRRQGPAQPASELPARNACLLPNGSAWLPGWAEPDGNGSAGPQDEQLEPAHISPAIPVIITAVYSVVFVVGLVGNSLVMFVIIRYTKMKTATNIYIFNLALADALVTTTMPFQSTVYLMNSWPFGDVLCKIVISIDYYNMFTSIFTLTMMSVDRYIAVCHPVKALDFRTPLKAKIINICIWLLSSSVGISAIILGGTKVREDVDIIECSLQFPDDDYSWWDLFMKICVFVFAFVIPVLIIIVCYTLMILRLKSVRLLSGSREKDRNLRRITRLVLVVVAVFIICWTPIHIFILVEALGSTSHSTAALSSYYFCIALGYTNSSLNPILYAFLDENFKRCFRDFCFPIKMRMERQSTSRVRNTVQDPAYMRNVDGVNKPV

[4] = molecular target: Delta-type opioid receptor (Mus musculus) (UniProt P32300); experiment: Displacement of [3H]NTI from delta opioid receptor in mouse brain; type: tissue-based; set-up: concentration or dose not given beside the values; in short: as §1
Delta-type opioid receptor (Mus musculus), sequence (P32300 whole entry): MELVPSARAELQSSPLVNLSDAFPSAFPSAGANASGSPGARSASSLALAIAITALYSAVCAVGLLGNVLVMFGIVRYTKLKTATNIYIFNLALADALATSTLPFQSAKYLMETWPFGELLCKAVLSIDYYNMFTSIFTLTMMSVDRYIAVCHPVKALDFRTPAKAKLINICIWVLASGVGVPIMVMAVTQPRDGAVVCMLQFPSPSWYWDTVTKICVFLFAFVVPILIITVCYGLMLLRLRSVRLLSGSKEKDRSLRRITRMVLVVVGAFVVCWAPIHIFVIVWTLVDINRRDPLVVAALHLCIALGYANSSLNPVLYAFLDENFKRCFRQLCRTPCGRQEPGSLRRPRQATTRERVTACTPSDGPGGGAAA

[5] = Displacement of [3H]DTG from sigma2 receptor in Hartley guinea pig brain; set-up: species or system Cavia porcellus
[6] = molecular target: Sigma non-opioid intracellular receptor 1 (Cavia porcellus) (UniProt Q60492); experiment: Ratio of IC50 for sigma1 receptor in absence of phenytoin to in presence of phenytoin in guinea pig membrane; type: cell membranes
Sigma non-opioid intracellular receptor 1 (Cavia porcellus), sequence (Q60492 whole entry): as the sequence (Q60492 whole entry) above
In short: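 Sigma1 competition binding against [3H](+)-pentazocine in guinea pig brain homogenates, with phenytoin in 0.15 M NaOH vehicle added to every tube, alongside controls given only 0.15 M NaOH. Incubation medium was pH 7.44 at 37 °C with the NaOH additions. Ratio is IC50 without phenytoin over IC50 with it. Run in duplicate, repeated 3–6 times.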

[7] = molecular target: T1, Sigma non-opioid intracellular receptor 1; experiment: Displacement of [3H]pentazocine from sigma1 receptor in guinea pig membrane; type: cell membranes
[8] = molecular target: T1, Sigma non-opioid intracellular receptor 1; experiment: Displacement of [3H]pentazocine from sigma1 receptor in guinea pig membrane in presence of phenytoin; type: cell membranes
In short: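 [3H](+)-pentazocine sigma1 binding run as the standard assay, but with phenytoin in 0.15 M NaOH vehicle added to every tube; parallel controls received NaOH only. Trials performed in duplicate, 3–5 trials; ratio of IC50 with versus without phenytoin used for agonist/antagonist profiling.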

D(2) dopamine receptor = D(2) dopamine receptor (Homo sapiens, UniProt P14416); experiment: Binding affinity to dopamine D2 receptor
D(2) dopamine receptor, sequence (P14416 whole entry): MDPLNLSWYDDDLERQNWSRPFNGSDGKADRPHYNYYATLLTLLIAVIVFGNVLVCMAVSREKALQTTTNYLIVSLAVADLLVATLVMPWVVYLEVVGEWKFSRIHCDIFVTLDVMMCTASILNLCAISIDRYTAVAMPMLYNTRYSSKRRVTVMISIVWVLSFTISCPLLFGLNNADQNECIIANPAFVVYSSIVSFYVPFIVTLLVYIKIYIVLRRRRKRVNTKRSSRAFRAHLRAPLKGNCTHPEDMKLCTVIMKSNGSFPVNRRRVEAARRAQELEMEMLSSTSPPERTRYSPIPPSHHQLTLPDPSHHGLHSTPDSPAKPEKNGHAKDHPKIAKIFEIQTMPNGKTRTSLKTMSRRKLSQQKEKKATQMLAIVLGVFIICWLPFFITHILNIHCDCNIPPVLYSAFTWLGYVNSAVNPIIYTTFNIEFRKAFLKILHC

[9] = Binding affinity to sigma receptor
[10] = molecular target: T2, 5-hydroxytryptamine receptor 1A (Homo sapiens, UniProt P08908); experiment: Binding affinity to 5HT1A receptor
T2 sequence (P08908 whole entry): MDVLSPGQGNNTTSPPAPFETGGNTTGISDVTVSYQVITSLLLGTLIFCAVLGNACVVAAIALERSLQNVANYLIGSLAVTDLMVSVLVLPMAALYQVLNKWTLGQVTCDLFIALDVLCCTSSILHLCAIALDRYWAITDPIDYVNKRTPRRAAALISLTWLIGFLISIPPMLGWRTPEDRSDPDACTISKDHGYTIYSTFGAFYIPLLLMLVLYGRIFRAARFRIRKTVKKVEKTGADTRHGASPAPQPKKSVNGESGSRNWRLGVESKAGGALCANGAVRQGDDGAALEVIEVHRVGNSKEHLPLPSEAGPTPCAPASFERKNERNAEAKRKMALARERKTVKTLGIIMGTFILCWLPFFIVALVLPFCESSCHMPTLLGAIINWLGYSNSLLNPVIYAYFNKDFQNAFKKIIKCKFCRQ

Mu-type opioid receptor (Cavia porcellus), sequence (P97266 whole entry): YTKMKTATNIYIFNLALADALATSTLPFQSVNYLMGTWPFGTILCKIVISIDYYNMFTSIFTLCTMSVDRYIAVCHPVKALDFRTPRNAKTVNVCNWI

| SMILES | Activity [1] [%] | Ki [2] [nM] | Ratio Ki (Cavia porcellus) | Activity [3] [%] | Activity [4] [%] | Ki [5] [nM] | Ratio IC50 [6] | IC50 [7] [nM] | IC50 [8] [nM] | IC50 (D(2) dopamine receptor) [nM] | IC50 [9] [nM] | IC50 [10] [nM] |
| --- | --- | --- | --- | --- | --- | --- | --- | --- | --- | --- | --- | --- |
| O=[N+]([O-])c1cccc(CN2CCN(CCCc3ccccc3)CC2)c1 | < 5 | 0.93 | 1.7 | < 5 | < 5 | 1.59 |  |  |  |  |  |  |
| O=[N+]([O-])c1ccc(CN2CCN(CCCc3ccccc3)CC2)cc1 | < 5 | 0.37 | 8.9 | < 5 | < 5 | 3.29 |  |  |  |  |  |  |
| COc1cccc(CN2CCN(CCCc3ccccc3)CC2)c1 | < 5 | 0.87 | 16.3 | < 5 | < 5 | 14.2 |  |  |  |  |  |  |
| c1ccc(CCCN2CCN(Cc3ccccc3)CC2)cc1 | < 5 | 0.66 | 52 | < 5 | < 5 | 34.3 | 0.8 | 1.47 | 1.89 | > 100 | 20 | > 100 |
| O=[N+]([O-])c1ccccc1CN1CCN(CCCc2ccccc2)CC1 | < 5 | 2.8 | 1.4 | < 5 | < 5 | 3.79 |  |  |  |  |  |  |
| Fc1cccc(CN2CCN(CCCc3ccccc3)CC2)c1 | < 5 | 1.36 | 10.2 | < 5 | < 5 | 13.8 |  |  |  |  |  |  |
| Brc1ccccc1CN1CCN(CCCc2ccccc2)CC1 | < 5 | 0.6 | 6.9 | < 5 | < 5 | 4.12 |  |  |  |  |  |  |
| COc1ccc2c(c1)[C@]13CCCC[C@@H]1[C@H](C2)N(C)CC3 [DEXTROMETHORPHAN] |  |  |  |  |  |  |  | 232 | 15.2 |  |  |  |
| COc1ccc(CCN2CCN(CCCc3ccccc3)CC2)cc1OC [[11C]SA4503] |  |  |  |  |  | 89.5 |  |  |  |  |  |  |
| COc1ccc(CN2CCN(CCCc3ccccc3)CC2)cc1 | < 5 | 0.76 | 43.2 | < 5 | < 5 | 32.8 |  |  |  |  |  |  |
| Ic1cccc(CN2CCN(CCCc3ccccc3)CC2)c1 | < 5 | 0.39 | 2.6 | < 5 | < 5 | 1.03 |  |  |  |  |  |  |
| Cc1ccc(CN2CCN(CCCc3ccccc3)CC2)cc1 | < 5 | 1.17 | 15 | < 5 | < 5 | 17.5 |  |  |  |  |  |  |
